Measured values from PubChem BioAssay AID504653 (Molecular Libraries Program, Specialized Chemistry Center, …, 2011).
Activity calls are given as the source filed them.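 Rule for the calls: active = caspase 3/7 peak fold activation above 5 at a dose under 20 µM within 7 h; inactive = the rest.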

System: SW403 caspase-3/7 Glo luminescence, 7 h
Assay: apoptosis induction by VCP inhibitors – cell-based, mechanism study for p97 inhibitor project (AID 504653)
Conditions: stronger effect = higher value
Procedure, shortened: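 Test system – SW403 human cells, endogenous caspase-3/7 activity · Timing – 7 h compound exposure, then 1 h reagent incubation at room temperature · Benchmarks – 1 % DMSO wells as reference · Signal – Caspase-3/7 Glo reagent, luminescence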

| SMILES | maximal fold activation |
| --- | --- |
| Clc1cccc(Nc2nc(NCc3ccccc3)c3ccccc3n2)c1 | 7.3 (inactive) |
| OCCOc1cccc2c(NCc3ccccc3)nc(N3CCOc4ccccc43)nc12 | 1.3 (inactive) |
| Cc1ccc(CNc2nc(NCc3ccccc3)c3ccccc3n2)cc1 | 13 (inactive) |
| c1ccc(CNc2nc(N3CCOc4ccccc43)nc3ccccc23)cc1 | 1.6 (inactive) |
| COc1cccc2c(NCc3ccccc3)nc(Nc3nc4ccccc4n3C)nc12 | 16 |
| Brc1cccc(CNc2nc(NCc3ccccc3)c3ccccc3n2)c1 | 18 |
| COc1cccc2c(NCc3ccccc3)nc(N3CCOc4ccccc43)nc12 | 1.6 (inactive) |
| FC(F)(F)c1ccc(CNc2nc(NCc3ccccc3)c3ccccc3n2)cc1 | 26 |
| COc1cccc2c(NCc3ccccc3)nc(NCc3cccs3)nc12 | 24 |
| COc1cccc2c(NCc3ccccc3)nc(NCc3ccccc3)nc12 | 12 (inactive) |
| Fc1cccc(Nc2nc(NCc3ccccc3)c3ccccc3n2)c1 | 15 (inactive) |
| Fc1cccc(CNc2nc(NCc3ccccc3)c3ccccc3n2)c1 | 5.9 (inactive) |
| COc1cccc2c(NCc3ccccc3)nc(-n3c(N)nc4cc(Cl)c(Cl)cc43)nc12 | 1.6 (inactive) |
| c1ccc(CNc2nc(N3CCOc4ccccc43)nc3ccsc23)cc1 | 1.4 (inactive) |
| COc1cccc2c(NCc3ccccc3)nc(-n3c(N)nc4ccccc43)nc12 | 29 |
| CCN(CC)CCOc1cccc2c(NCc3ccccc3)nc(N3CCOc4ccccc43)nc12 | 8 (inactive) |
| COc1cccc(CNc2nc(NCc3ccccc3)c3ccccc3n2)c1 | 3.3 (inactive) |
